# Published values collected from several papers.
# ABL1 Y253F: Tyrosine-protein kinase ABL1 (ABL1, Homo sapiens, UniProt P00519, Y253F)
# ABL1 non-phosphorylated: Tyrosine-protein kinase ABL1, non-phosphorylated (ABL1, Homo sapiens, UniProt P00519)
# ABL1 T315I phosphorylated: Tyrosine-protein kinase ABL1, phosphorylated (ABL1, Homo sapiens, UniProt P00519, T315I)
# ABL1 Q252H non-phosphorylated: Tyrosine-protein kinase ABL1, non-phosphorylated (ABL1, Homo sapiens, UniProt P00519, Q252H)
# ABL1 H396P phosphorylated: Tyrosine-protein kinase ABL1, phosphorylated (ABL1, Homo sapiens, UniProt P00519, H396P)
# ABL1 Q252H phosphorylated: Tyrosine-protein kinase ABL1, phosphorylated (ABL1, Homo sapiens, UniProt P00519, Q252H)
# ABL1 T315I non-phosphorylated: Tyrosine-protein kinase ABL1, non-phosphorylated (ABL1, Homo sapiens, UniProt P00519, T315I)
# ABL1 phosphorylated: Tyrosine-protein kinase ABL1, phosphorylated (ABL1, Homo sapiens, UniProt P00519)
# ABL1 F317I phosphorylated: Tyrosine-protein kinase ABL1, phosphorylated (ABL1, Homo sapiens, UniProt P00519, F317I)
# ABL1 F317I non-phosphorylated: Tyrosine-protein kinase ABL1, non-phosphorylated (ABL1, Homo sapiens, UniProt P00519, F317I)
# ABL1 H396P non-phosphorylated: Tyrosine-protein kinase ABL1, non-phosphorylated (ABL1, Homo sapiens, UniProt P00519, H396P)
SMILES,target,assay,conditions,remaining binding [%]
CN1CCN(c2ccc(Nc3nccc(-c4ccccc4)n3)cc2C(F)(F)F)CC1,ABL1 Y253F,binding,10 µM,16
Cc1cnn2ncc(-c3ccnc(N(C)C)n3)c2c1,ABL1 Y253F,binding,1 µM,85
COc1cnc(Nc2cccc(S(N)(=O)=O)c2)nc1N1CCN(c2ccccc2)C(=O)C1,"Tyrosine-protein kinase ABL1, phosphorylated (ABL1, Homo sapiens, UniProt P00519, F317L)","binding, competition with immobilised ligand",1 µM,97
c1cnn2ncc(-c3ccnc(N4CCC45COC5)n3)c2c1,"Tyrosine-protein kinase ABL1 (ABL1, Homo sapiens, UniProt P00519, H396P)",binding,1 µM,66
O=C(c1ccc(Nc2ncc(Cl)c(-c3cc4ccccc4s3)n2)cc1)N1CCC(N2CCCC2)CC1,"Tyrosine-protein kinase ABL1, phosphorylated (ABL1, Homo sapiens, UniProt P00519, E255K)","binding, competition with immobilised ligand",1 µM,13
N[C@@H]1CCN(c2nccc(-c3cnn4ncccc34)n2)C1,"Tyrosine-protein kinase ABL1 (ABL1, Homo sapiens, UniProt P00519, F317I)",binding,1 µM,100
CN1CCN(c2cnc3c(C4CCN(C(=O)c5ccc(OC(F)(F)F)cc5N)CC4)ncnc3c2)CC1,ABL1 non-phosphorylated,"cell-free assay, competition with immobilised ligand",1 µM,91
O=C(NCCCN1CCOCC1)c1ccc(Nc2nccc(-c3cc4ccccc4s3)n2)cc1,ABL1 T315I phosphorylated,"binding, competition with immobilised ligand",1 µM,41
O=C(NS(=O)(=O)c1ccc(NCC2CCOCC2)c([N+](=O)[O-])c1)c1ccc(N2CCN(Cc3ccc(C(F)(F)F)cc3-c3ccc(Cl)cc3)CC2)cc1Oc1cnc2[nH]ccc2c1,ABL1 Q252H non-phosphorylated,"cell-free assay, competition with immobilised ligand",1 µM,100
COc1ncc2cc3ccccc3nc2c1C#N,"Tyrosine-protein kinase ABL1, phosphorylated (ABL1, Homo sapiens, UniProt P00519, M351T)","cell-free assay, competition with immobilised ligand",5 µM,100
O=C(NCCCN1CCOCC1)c1ccc(Nc2ncc(Cl)c(-c3ccc(Cl)s3)n2)cc1,ABL1 H396P phosphorylated,"binding, competition with immobilised ligand",1 µM,32
C=CC(=O)N1CCC(C(=O)NCC(=O)N2CCN(c3nc(-c4cnc(N)nc4C(F)F)nc(N4CCOCC4)n3)CC2)CC1,ABL1 Q252H phosphorylated,"binding, competition with immobilised ligand",1 µM,100
O=C(NCC1CCOCC1)c1n[nH]cc1NC(=O)c1c(F)cccc1F,ABL1 T315I non-phosphorylated,"binding, competition with immobilised ligand",1 µM,90
COc1ccc2c(O[C@@H]3C[C@H]4C(=O)N[C@]5(C(=O)O)CC5/C=C\CCCCC[C@H](NC(=O)OC5CCCC5)C(=O)N4C3)cc(-c3csc(NC(=O)C(C)C)n3)nc2c1C (some centres unmarked),ABL1 phosphorylated,"cell-free assay, competition with immobilised ligand",1 µM,93
CCN1CCN(Cc2ccc(C(=O)Nc3ccc(C)c(Oc4ccc5c(c4)CC(=O)N5)c3)cc2C(F)(F)F)CC1,ABL1 F317I phosphorylated,"binding, competition with immobilised ligand",1 µM,24
CC1CCCN1c1nccc(-c2cnn3ncccc23)n1 (centres unmarked),ABL1 non-phosphorylated,"binding, competition with immobilised ligand",1 µM,97
Cc1cnc(Nc2ccc(C(=O)N3CCC(N4CCCC4)CC3)cc2)nc1-c1cc2ccccc2s1,ABL1 non-phosphorylated,"binding, competition with immobilised ligand",1 µM,2.7
CNC(=O)[C@@H]1CC[C@@H](n2c(-c3ccc4cnccc4c3)nc3ccc(C(=O)NCc4cccc(C(N)=O)c4)cc32)C1,ABL1 F317I non-phosphorylated,"binding, competition with immobilised ligand",1 µM,100
CCOCCn1cc(C(=O)Nc2ccc(-n3nc(-c4cccnc4)cc3C(F)(F)F)cn2)ccc1=O,ABL1 Q252H phosphorylated,"cell-free assay, competition with immobilised ligand",1 µM,73
CN(C)c1nccc(-c2cnn3ncccc23)n1,ABL1 non-phosphorylated,"binding, competition with immobilised ligand",1 µM,98
O=C(O)[C@H]1[C@H](Cn2nnc3ccccc3c2=O)CC[C@@H]1C(=O)c1ccc(OCCC2CCOCC2)cc1,ABL1 H396P non-phosphorylated,"cell-free assay, competition with immobilised ligand",1 µM,94
C[C@@H]1CCN(c2nccc(-c3cnn4ncccc34)n2)C1,ABL1 phosphorylated,binding,1 µM,61
CN(c1ccnc(CNc2nc(Nc3ccc4c(c3)CC(=O)N4)ncc2C(F)(F)F)n1)S(C)(=O)=O,ABL1 F317I phosphorylated,binding,1 µM,79
O=C(Nc1c[nH]nc1C(=O)NC1CCNCC1)c1cc(F)cc(F)c1,ABL1 Q252H non-phosphorylated,"binding, competition with immobilised ligand",1 µM,100
O=C(c1ccc(Nc2nccc(-c3cc4ccccc4s3)n2)cc1)N1CCC(N2CCCC2)CC1,ABL1 H396P non-phosphorylated,"binding, competition with immobilised ligand",1 µM,3.1
COc1cnc(Nc2cccc(S(N)(=O)=O)c2)nc1N1CCN(c2ccccc2)CC1,ABL1 H396P phosphorylated,"binding, competition with immobilised ligand",1 µM,87
N#Cc1ccc(Nc2ccc3[nH]c(=O)[nH]c3c2)c(Cl)c1,ABL1 T315I phosphorylated,"cell-free assay, competition with immobilised ligand",1 µM,93
c1cncc(-c2cccc(Nc3nccc(NC4CCCCC4)n3)c2)c1,ABL1 Q252H non-phosphorylated,"binding, competition with immobilised ligand",10 µM,20
O=C(c1ccc(Nc2ncc(Cl)c(-c3ccc(Cl)s3)n2)cc1)N1CCC(N2CCCC2)CC1,ABL1 H396P phosphorylated,"binding, competition with immobilised ligand",1 µM,4.3
Nc1ncc2c(n1)-c1c([nH]c3ccc(C#CC4CC4)cc13)CCCC2,"Tyrosine-protein kinase ABL1, non-phosphorylated (ABL1, Homo sapiens, UniProt P00519, F317L)","binding, competition with immobilised ligand",1 µM,63
Cc1cc(NC(=O)c2cccc(S(F)(F)(F)(F)F)c2)cc(-n2ccn3nc(-c4cccnc4)cc23)c1,ABL1 F317I non-phosphorylated,"binding, competition with immobilised ligand",1 µM,100
CN(c1nccc(-c2cnn3ncccc23)n1)C1CC1,ABL1 phosphorylated,binding,1 µM,99
C[C@@H](c1ccc(-n2cnc3c(N)ncnc32)cc1)N1CCc2nn(C)c(Cc3ccccc3)c2C1=O,ABL1 T315I non-phosphorylated,"binding, competition with immobilised ligand",0.1 µM,33
F[C@@H]1CCN(c2nccc(-c3cnn4ncccc34)n2)C1,"Tyrosine-protein kinase ABL1 (ABL1, Homo sapiens, UniProt P00519, E255K)",binding,1 µM,100
COC(=O)Nc1nc2ccc(C(=O)c3ccccc3)cc2[nH]1,ABL1 phosphorylated,"cell-free assay, competition with immobilised ligand",10 µM,0.9
